# Screening data from PubChem BioAssay.
# MrgX1 allo act: allosterically activates human MrgX1 receptor signaling; Q96LB2; MrgX1-HEK293, Fluo-4 calcium flux, FDSS; stronger effect = higher value; B-score at 10 µM; 310,000 tested, 0.63% active;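 active = plate-corrected calcium response at least 3 library SD above typical, normal starting fluorescence, not activating the receptor alone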;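 also: compound read alongside a low EC10 to EC30 dose of BAM8-22 agonist; peak minus trough fluorescence over baseline measured at the second addition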
# RGS4 pot: potentiators or activators of RGS4; HEK293 M3R/inducible RGS4, carbachol calcium flux Fluo4; stronger effect = lower value; B-score at 10 µM; 310,000 tested, 0.92% active; AID 463111;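 active = B-score of the integrated calcium signal more than 4 SD below the library mean, with starting fluorescence not abnormally high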;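 also: negative B-score means reduced calcium response which marks RGS4 activation or potentiation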
#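 test system = M3R-expressing HEK293 line, RGS4 induced by doxycycline | probe or stimulus = carbachol at ECmax as muscarinic agonist stimulus | timing = dye loading 30 min 37 °C, buffer rest 30 min RT | signal = calcium dye Fluo4 fluorescence | evaluation = B score from integrated fluorescence ratio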
# MrgX1 agonist: human MrgX1 receptor agonism, primary screen. Q96LB2. MrgX1-HEK293 cells, Fluo-4 calcium fluorescence, agonist mode; stronger effect = higher value. B-score at 10 µM. 310,000 tested, 0.44% active. AID 588627;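 active = calcium response B-score plate-corrected fluorescence ratio at least 3 library SD, with starting fluorescence B-score inside 5 SD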
#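 System – MrgX1-expressing HEK293 cells · Incubation – cells plated overnight, dye loaded 0.5 h 37 °C, 0.5 h room temperature · Technique – kinetic Fluo-4 NW fluorescence of intracellular calcium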
# MrgX1 antagonist: human MrgX1 receptor antagonism, primary screen; Q96LB2; MRGX1-HEK293 calcium flux, Fluo-4, BAM8-22 antagonism; stronger effect = lower value; B-score at 10 µM; 310,000 tested, 1.3% active;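 active = calcium-response B-score plate-corrected more than 3 library SD below zero, starting fluorescence within 5 deviations, no agonist response on first addition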;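 also: peak minus trough fluorescence over baseline after final BAM8-22 challenge near maximal dose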
# RGS4 block: human RGS4 inhibition. P49798. HEK293 M3R/RGS4 inducible, Fluo-4 calcium flux; stronger effect = higher value; triggered by carbachol at its EC20. B-score at 10 µM. 310,000 tested, 0.45% active;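 active = B-score, a plate-corrected calcium signal, over three deviations above library mean, with baseline fluorescence within five deviations of library mean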;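 also: RGS4 expression induced by doxycycline in cells with stable M3 receptor; B-score is computed from the integrated fluorescence ratio over baseline after carbachol; higher B-score means a larger calcium signal and so more RGS4 inhibition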
# Target sequence (P49798 whole entry, looked up): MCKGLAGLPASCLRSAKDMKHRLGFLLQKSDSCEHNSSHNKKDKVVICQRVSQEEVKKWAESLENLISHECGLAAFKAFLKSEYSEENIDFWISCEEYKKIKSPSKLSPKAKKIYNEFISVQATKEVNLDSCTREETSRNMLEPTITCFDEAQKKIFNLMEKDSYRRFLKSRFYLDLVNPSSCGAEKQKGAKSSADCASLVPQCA
# RGS4 block valid: validation of RGS4 inhibitors | shares compounds with RGS4 block | HEK293 M3R/RGS4, carbachol calcium Fluo-4 fluorescence; carbachol added at its EC20; 0 = buffer wells, 100 = carbachol control | calcium response, % at 10 µM | 1,700 tested, 65% active | AID 492999;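 active = duplicate-averaged calcium response above the buffer-only control mean plus 5 SD of those controls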;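 also: integrated fluorescence ratio F max minus min over baseline F0; higher response in RGS4-induced cells means RGS4 inhibition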
# M3R Ca ctr: checks RGS4 inhibitor effects in non-induced HEK293 M3R cells. shares compounds with RGS4 block. carbachol calcium Fluo-4; submaximal (EC20) carbachol stimulus; buffer wells 0%, carbachol control wells 100%. activity (percent), % at 10 µM. 1,900 tested, 20% active. AID 493000; call rule not given here;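 also: RGS4 induction absent so cells express M3R without RGS4; higher means more calcium signal and flags a non-specific hit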
# RGS4 inh ctr2: signal in non-induced cells without carbachol, RGS4 inhibitor counter-screen | 1,900 tested, 22% active | shares compounds with RGS4 block | calcium response (agonist-mode artifact), % at 10 µM | HEK293 M3R/RGS4 non-induced, Fluo-4 calcium, no carbachol; normalised: buffer wells 0%, carbachol wells 100%;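 active = duplicate-averaged calcium rise in uninduced cells above buffer wells' mean plus 5 SD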
# Active calls of the source: *; i = inactive; · = no result shown. An excerpt weighted towards active compounds, which were near 3.5% of everything screened.
SMILES,MrgX1 allo act,RGS4 pot,MrgX1 agonist,MrgX1 antagonist,RGS4 block,RGS4 block valid,M3R Ca ctr,RGS4 inh ctr2
O=C1ON=C(c2ccccc2)/C1=C/c1ccccc1,i,i,i,i,i,i,i,i
CCCc1ccc2oc(C(=O)NCCN3CCCC(O)C3)c(C)c2c1 (centres undefined),·,i,·,·,i,·,·,·
Cc1cc2c(C)nc(N/N=C/c3ccc([N+](=O)[O-])cc3)nc2o1,i,i,i,i,i,·,·,·
CCn1cc([N+](=O)[O-])c(C(=O)N2N=C(c3ccc(Cl)c(Cl)c3)CC2c2ccccc2O)n1 (centres undefined),i,i,i,i,6.4*,22%*,i,i
COc1ccc(Cn2c(N)c(C#N)c3nc4ccccc4nc32)cc1OC,i,i,i,i,i,·,·,·
Cc1ccc(CC2SC(=O)NC2=O)cc1Cl (centres undefined),i,i,i,i,i,·,·,·
Cc1nnc(SCc2nc(N)nc(Nc3ccccc3)n2)s1,i,i,i,i,5.4*,14%*,i,i
Cc1ccc(SCCNC(=O)C(C)C)cc1,i,i,i,i,i,·,·,·
O=C(N/N=C/c1cccnc1)c1cc(Br)ccc1O,i,i,i,i,i,·,·,·
CCn1c(=O)c2cc(C(=O)N(C)c3cc(C)ccc3OC)sc2c2ccccc21,i,i,i,i,6*,30%*,60%*,i
CCOC(=O)C1=C(O)CSC1=Nc1cccc2ccccc12,i,i,i,i,i,·,·,·
COc1cc(/C=C2/C(=O)N(c3ccccc3)N=C2C)ccc1OS(=O)(=O)c1ccccc1,i,i,i,i,i,·,·,·
O=C(CCN1C(=O)/C(=C/c2cccs2)SC1=S)Nc1ccccc1O,i,i,i,i,i,·,·,·
Cc1ccc(CNC(=S)NC2CCCCC2)cc1,i,i,i,i,i,·,·,·
COC(=O)C1=C(C)N(C)C(=O)NC1c1ccc(C)cc1 (centres undefined),i,i,i,i,i,·,·,·
Cc1ccc(NCC(=O)N/N=C/c2cc3ccccc3nc2Cl)cc1,i,i,i,i,8*,9.5%*,i,i
CCn1c2ccccc2c2cc(NC(=O)CSc3nnc(-c4cccc(OC)c4)n3N)ccc21,i,i,i,i,i,·,i,i
CCOC(=O)c1c(C)[nH]c(C(=O)CN2C(=O)NC(C)(c3ccc(C)cc3)C2=O)c1C (centres undefined),i,i,i,i,i,i,i,7.5%*
O=C(O)c1ccc(/C=N/NC(=O)c2ccc(NS(=O)(=O)c3cccs3)cc2)cc1,i,i,i,i,i,·,·,·
Nc1c(C(=O)O)cnc2c(-c3ccc(Cl)cc3)cnn12,i,i,i,i,7.7*,24%*,31%*,i
N#Cc1c(-c2ccco2)cc(-c2ccc(F)cc2)nc1N,i,i,i,i,6.3*,7.0%*,i,24%*
COc1cc(C2=NOC(C(=O)NCc3ccccn3)C2)cc(OC)c1OC (centres undefined),i,i,i,i,i,·,·,·
O=C(CCNc1ccc(F)cc1)c1ccco1,i,i,i,i,5.4*,11%*,i,i
O=C(CCl)Nc1nc(-c2ccco2)c(-c2ccco2)s1,i,i,i,i,5.8*,i,i,i
COc1ccc(C(C[N+](=O)[O-])C2(c3ccc(OC)c(OC)c3)C(=O)c3ccccc3C2=O)cc1 (centres undefined),i,i,i,i,16*,60%*,37%*,i
